Each block holds one compound with its values, some of them ahead of it.
Columns and labels:
NCI/ADR-RES = test: Growth inhibition of human NCI-ADR-RES cells incubated for 48 hrs by sulforhodamine B assay; format: functional
NCI-H226 = test: Growth inhibition of human NCI-H226 cells incubated for 48 hrs by sulforhodamine B assay; format: functional; settings: NCI-H226, 48 h
HCT-116 = test: Growth inhibition of human HCT116 cells incubated for 48 hrs by sulforhodamine B assay; format: functional; settings: HCT-116, 48 h
SN12C = test: Growth inhibition of human SN12C cells incubated for 48 hrs by sulforhodamine B assay; format: functional
NCI-H23 = test: Growth inhibition of human NCI-H23 cells incubated for 48 hrs by sulforhodamine B assay; format: functional; settings: NCI-H23, 48 h
SK-OV-3 = test: Growth inhibition of human SKOV3 cells incubated for 48 hrs by sulforhodamine B assay; format: functional; settings: SK-OV-3, 48 h
ACHN = test: Growth inhibition of human ACHN cells incubated for 48 hrs by sulforhodamine B assay; format: functional
SR = test: Growth inhibition of human SR cells incubated for 48 hrs by sulforhodamine B assay; format: functional
A549 = test: Growth inhibition of human A549/ATCC cells incubated for 48 hrs by sulforhodamine B assay; format: functional; settings: A549, 48 h
HT-29 = test: Growth inhibition of human HT-29 cells incubated for 48 hrs by sulforhodamine B assay; format: functional; settings: HT-29, 48 h
OVCAR-8 = test: Growth inhibition of human OVCAR8 cells incubated for 48 hrs by sulforhodamine B assay; format: functional; settings: OVCAR-8, 48 h
HOP-62 = test: Growth inhibition of human HOP62 cells incubated for 48 hrs by sulforhodamine B assay; format: functional; settings: HOP-62, 48 h
NCI-H522 = test: Growth inhibition of human NCI-H522 cells incubated for 48 hrs by sulforhodamine B assay; format: functional; settings: NCI-H522, 48 h
BT-549 = test: Growth inhibition of human BT549 cells incubated for 48 hrs by sulforhodamine B assay; format: functional; settings: BT-549, 48 h
UO-31 = test: Growth inhibition of human UO31 cells incubated for 48 hrs by sulforhodamine B assay; format: functional; settings: UO-31, 48 h
M14 = test: Growth inhibition of human M14 cells incubated for 48 hrs by sulforhodamine B assay; format: functional; settings: M14, 48 h
SW-620 = test: Growth inhibition of human SW620 cells incubated for 48 hrs by sulforhodamine B assay; format: functional; settings: SW-620, 48 h
SNB-19 = test: Growth inhibition of human SNB19 cells incubated for 48 hrs by sulforhodamine B assay; format: functional; settings: SNB-19, 48 h
KM12 = test: Growth inhibition of human KM12 cells incubated for 48 hrs by sulforhodamine B assay; format: functional; settings: KM12, 48 h
SF-295 = test: Growth inhibition of human SF295 cells incubated for 48 hrs by sulforhodamine B assay; format: functional; settings: SF-295, 48 h
MCF7 = test: Growth inhibition of human MCF7 cells incubated for 48 hrs by sulforhodamine B assay; format: functional; settings: MCF7, 48 h
LOX IMVI = test: Growth inhibition of human LOXIMVI cells incubated for 48 hrs by sulforhodamine B assay; format: functional
U-251 = test: Growth inhibition of human U251 cells incubated for 48 hrs by sulforhodamine B assay; format: functional; settings: U-251, 48 h
OVCAR-3 = test: Growth inhibition of human OVCAR3 cells incubated for 48 hrs by sulforhodamine B assay; format: functional; settings: OVCAR-3, 48 h
UACC-62 = test: Growth inhibition of human UACC62 cells incubated for 48 hrs by sulforhodamine B assay; format: functional; settings: UACC-62, 48 h
OVCAR-4 = test: Growth inhibition of human OVCAR4 cells incubated for 48 hrs by sulforhodamine B assay; format: functional; settings: OVCAR-4, 48 h
MDA-MB-435 = test: Growth inhibition of human MDA-MB-435 cells incubated for 48 hrs by sulforhodamine B assay; format: functional; settings: MDA-MB-435, 48 h
TK-10 = test: Growth inhibition of human TK10 cells incubated for 48 hrs by sulforhodamine B assay; format: functional; settings: TK-10, 48 h
K562 = test: Growth inhibition of human K562 cells incubated for 48 hrs by sulforhodamine B assay; format: functional; settings: K562, 48 h
DU-145 = test: Growth inhibition of human DU145 cells incubated for 48 hrs by sulforhodamine B assay; format: functional; settings: DU-145, 48 h
A498 = test: Growth inhibition of human A498 cells incubated for 48 hrs by sulforhodamine B assay; format: functional; settings: A498, 48 h
OVCAR-5 = test: Growth inhibition of human OVCAR5 cells incubated for 48 hrs by sulforhodamine B assay; format: functional; settings: OVCAR-5, 48 h
NCI-H460 = test: Growth inhibition of human NCI-H460 cells incubated for 48 hrs by sulforhodamine B assay; format: functional; settings: NCI-H460, 48 h
Malme-3M = test: Growth inhibition of human MALME-3M cells incubated for 48 hrs by sulforhodamine B assay; format: functional
[1] = Stabilization of 5'Dabcyl/3'FAM labeled duplex DNA (unknown origin) assessed as increase in melting temperature at 2.5 uM pretreated for 5 mins at 30 degreeC followed by 5 mins incubation at 95 degreeC by fluorescence assay
In short: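 FRET melting in LiP buffer (10 mM LiOH, 50 mM KCl, pH 7.0 with H3PO4), ex 488 nm, em 520 nm. Samples were held 5 min at 30 °C, heated at 1 °C/min to 95 °C, held 5 min, then re-annealed. Tm came from first derivatives; ΔTm = shift with ligand at 2.5; at least three runs.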

SK-MEL-5 = test: Growth inhibition of human SK-MEL-5 cells incubated for 48 hrs by sulforhodamine B assay; format: functional; settings: SK-MEL-5, 48 h
HOP-92 = test: Growth inhibition of human HOP92 cells incubated for 48 hrs by sulforhodamine B assay; format: functional; settings: HOP-92, 48 h
SF-268 = test: Growth inhibition of human SF268 cells incubated for 48 hrs by sulforhodamine B assay; format: functional; settings: SF-268, 48 h
HCC 2998 = test: Growth inhibition of human HCC2998 cells incubated for 48 hrs by sulforhodamine B assay; format: functional; settings: HCC 2998, 48 h
PC-3 = test: Growth inhibition of human PC3 cells incubated for 48 hrs by sulforhodamine B assay; format: functional; settings: PC-3, 48 h
MDA-MB-468 = test: Growth inhibition of human MDA-MB-468 cells incubated for 48 hrs by sulforhodamine B assay; format: functional; settings: MDA-MB-468, 48 h
IGROV-1 = test: Growth inhibition of human IGROV1 cells incubated for 48 hrs by sulforhodamine B assay; format: functional; settings: IGROV-1, 48 h
UACC-257 = test: Growth inhibition of human UACC257 cells incubated for 48 hrs by sulforhodamine B assay; format: functional; settings: UACC-257, 48 h
SNB-75 = test: Growth inhibition of human SNB75 cells incubated for 48 hrs by sulforhodamine B assay; format: functional; settings: SNB-75, 48 h
MDA-MB-231 = test: Growth inhibition of human MDA-MB-231 cells incubated for 48 hrs by sulforhodamine B assay; format: functional; settings: MDA-MB-231, 48 h

GI50 (NCI-H226): 1420 nM | GI50 (HCT-116): 270 nM | GI50 (NCI-H23): 1260 nM | GI50 (SK-OV-3): 2950 nM | GI50 (ACHN): 500 nM | GI50 (A549): 577 nM | GI50 (HT-29): 381 nM | GI50 (OVCAR-8): 797 nM | GI50 (NCI-H522): 1230 nM | GI50 (BT-549): 5030 nM | GI50 (SW-620): 365 nM | GI50 (MCF7): 512 nM | GI50 (U-251): 1610 nM | GI50 (OVCAR-3): 1370 nM | GI50 (OVCAR-4): 641 nM | GI50 (MDA-MB-435): 1070 nM | GI50 (K562): 408 nM | GI50 (DU-145): 1050 nM | GI50 (OVCAR-5): 1250 nM | GI50 (NCI-H460): 429 nM | ΔTm [1]: 9.5 °C | GI50 (SK-MEL-5): 1100 nM | GI50 (HCC 2998): 1930 nM | GI50 (PC-3): 1600 nM | GI50 (MDA-MB-468): 1000 nM | GI50 (MDA-MB-231): 2900 nM
SMILES: CNCCCNCCCN1C(=O)c2ccc3c4c(ccc(c24)C1=O)C(=O)N(CCCNCc1ccccc1OC)C3=O
GI50 (NCI/ADR-RES): 12100 nM | GI50 (SN12C): 1460 nM | GI50 (SR): 270 nM | GI50 (HOP-62): 1240 nM | GI50 (UO-31): 5880 nM | GI50 (M14): 1320 nM | GI50 (SNB-19): 1680 nM | GI50 (KM12): 1180 nM | GI50 (SF-295): 894 nM | GI50 (LOX IMVI): 1520 nM | GI50 (UACC-62): 1520 nM | GI50 (TK-10): 2580 nM | GI50 (A498): 1540 nM | GI50 (Malme-3M): 633 nM | GI50 (HOP-92): 2130 nM | GI50 (SF-268): 1030 nM | GI50 (IGROV-1): 1450 nM | GI50 (UACC-257): 1350 nM | GI50 (SNB-75): 1110 nM

GI50 (NCI-H226): 2260 nM | GI50 (HCT-116): 742 nM | GI50 (NCI-H23): 747 nM | GI50 (SK-OV-3): 4030 nM | GI50 (ACHN): 3720 nM | GI50 (A549): 1580 nM | GI50 (HT-29): 998 nM | GI50 (OVCAR-8): 826 nM | GI50 (NCI-H522): 1460 nM | GI50 (BT-549): 2230 nM | GI50 (SW-620): 641 nM | GI50 (MCF7): 643 nM | GI50 (U-251): 787 nM | GI50 (OVCAR-3): 338 nM | GI50 (OVCAR-4): 713 nM | GI50 (MDA-MB-435): 960 nM | GI50 (K562): 1900 nM | GI50 (DU-145): 1600 nM | GI50 (OVCAR-5): 3050 nM | GI50 (NCI-H460): 767 nM | ΔTm [1]: 9.1 °C | GI50 (SK-MEL-5): 730 nM | GI50 (HCC 2998): 810 nM | GI50 (PC-3): 2300 nM | GI50 (MDA-MB-468): 284 nM | GI50 (MDA-MB-231): 2680 nM
SMILES: COc1ccccc1CNCCCN1C(=O)c2ccc3c4c(ccc(c24)C1=O)C(=O)N(CCCCNCCCN)C3=O
GI50 (NCI/ADR-RES): 5990 nM | GI50 (SN12C): 947 nM | GI50 (SR): 38 nM | GI50 (HOP-62): 2980 nM | GI50 (UO-31): 3520 nM | GI50 (M14): 1900 nM | GI50 (SNB-19): 1320 nM | GI50 (KM12): 2550 nM | GI50 (SF-295): 3660 nM | GI50 (LOX IMVI): 1030 nM | GI50 (UACC-62): 1100 nM | GI50 (TK-10): 2620 nM | GI50 (A498): 4400 nM | GI50 (Malme-3M): 984 nM | GI50 (HOP-92): 2040 nM | GI50 (SF-268): 1660 nM | GI50 (IGROV-1): 1440 nM | GI50 (UACC-257): 916 nM | GI50 (SNB-75): 16700 nM

Reference: ChEMBL document CHEMBL4004831, “Naphthalene diimide-polyamine hybrids as antiproliferative agents: Focus on the architecture of the polyamine chains” (Eur J Med Chem, 2017)
